Scp1 inh: Scp-1 phosphatase inhibitors, primary screen, biochemical, colorimetric, uHTS; Carboxy-terminal domain RNA polymerase II polypeptide A small phosphatase 1 (Homo …; Recombinant Scp1, phosphopeptide, malachite green phosphate absorbance; inhibition, % at 20 µM; actives 0.88% (n = 340,000);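 active = inhibition above about 50% at 20 µM, limit read from the data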
Target sequence (Q9GZU7 76-261 limits assumed): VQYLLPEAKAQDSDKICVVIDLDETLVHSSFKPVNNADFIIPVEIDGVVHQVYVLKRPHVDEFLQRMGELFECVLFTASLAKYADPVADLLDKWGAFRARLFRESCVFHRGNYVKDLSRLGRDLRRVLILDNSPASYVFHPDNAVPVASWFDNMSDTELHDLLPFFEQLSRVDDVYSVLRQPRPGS
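Incubation: 45 min enzyme reaction at room temperature / System: truncated SCP-1 phosphatase (76-261aa) / Reagent: Phospho 17-mer peptide substrate / Buffer or medium: Acidic Tris acetate buffer with magnesium and detergent / Signal: absorbance at 630 nm / Doses: one concentration, 20 µM, with 1.0% DMSO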
DNMT1 block: human DNMT1 methyltransferase inhibitors, primary screen, biochemical, molecular beacon, fluorescence, HinP1I cleavage, uHTS. DNA (cytosine-5)-methyltransferase 1 (Homo sapiens), P26358. inhibition (reported as % activation of signal), % at 10 µM. actives 0.83% (n = 360,000). AID 588458, 2011; in the data active = inhibition above about 50%
SUMO1-SIM PPI: modulators of SUMO1 protein-protein interactions, primary screen, biochemical, uHTS; actives 0.33% (n = 360,000); Small ubiquitin-related modifier 1 (Homo sapiens), P63165; AID 602429, 2012; inhibition, % at 20 µM; SUMO1 binding to a labelled peptide, TR-FRET, 1 h; in the data active = inhibition above about 37%
Target sequence (P63165 whole entry, looked up): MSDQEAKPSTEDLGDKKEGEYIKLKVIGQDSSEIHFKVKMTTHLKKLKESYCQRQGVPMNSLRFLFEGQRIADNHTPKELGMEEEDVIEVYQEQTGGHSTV
STEP inh: STEP phosphatase inhibitors, primary screen, biochemical, fluorescence intensity, uHTS. recombinant STEP, OMFP fluorogenic substrate. inhibition, % at 20 µM. actives 0.25% (n = 360,000). AID 588621, 2011;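 active = inhibition at 20 µM, scaled per plate between control wells, above about 37%, limit read from the data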
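Assay system: isolated STEP enzyme. Buffer or medium: pH 6.0 Bis-Tris with DTT and Tween 20. Also added: fluorogenic phosphatase substrate OMFP at 25 µM final. Dosing: 20 µM, 1% DMSO. Timing: 20 min reaction, room temperature, in the dark. Measured by: fluorescence intensity, excitation 480 nm, emission 540 nm. Evaluation: normalized % inhibition.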
LMPTP block: LMPTP phosphatase inhibitors, primary screen, biochemical, fluorescence intensity, uHTS; Low molecular weight phosphotyrosine protein phosphatase (Homo sapiens), P24666; inhibition, % at 20 µM; recombinant LMPTP-A, OMFP fluorogenic substrate; actives 0.22% (n = 360,000);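 active = compounds that cut the enzyme signal by at least half of the control window in the single-dose screen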
Target sequence (P24666 whole entry, looked up): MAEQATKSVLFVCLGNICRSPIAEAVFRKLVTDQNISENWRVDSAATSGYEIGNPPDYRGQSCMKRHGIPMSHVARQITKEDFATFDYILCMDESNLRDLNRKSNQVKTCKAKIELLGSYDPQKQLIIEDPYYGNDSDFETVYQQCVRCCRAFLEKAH
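Test system: LMPTP-A phosphatase enzyme. Amount: LMPTP-A at 0.625 nM final in the reaction. Reagent: OMFP substrate, 400 µM final. Times: 50 min at room temperature. Signal: endpoint fluorescence intensity from OMFP dephosphorylation. Read-out basis: % inhibition. Benchmarks: no-enzyme and uninhibited controls.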
CASP6 VEID inh: human caspase-6 inhibitors, primary screen, biochemical, VEID-R110 fluorescence, single point, set 2. purified caspase-6, Z-VEID-R110 cleavage fluorescence. AID 686996, 2013. actives 0.53% (n = 350,000). inhibition, % at 12.5 µM. P55212;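 active = mean inhibition across replicates at least about 35%, with every replicate also reaching that limit, limit read from the data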
Scp-1 conf: Scp-1 phosphatase inhibitors, retest, confirmation, biochemical, colorimetric, single concentration. shares compounds with Scp1 inh. recombinant SCP-1 catalytic domain, phosphate release, malachite green absorbance. inhibition, % at 20 µM. actives 61% (n = 2,500)
MG interference: colorimetric readout interference by compounds, confirmation, artefact control for Scp-1 inhibitor project, biochemical, single concentration; 2,500 tested, under 10 active; AID 540313, 2011; shares compounds with Scp1 inh; Colorimetric interference counterscreen, malachite green absorbance 630 nm; apparent inhibition (interference), % at 20 µM;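 note: compounds added after enzyme reaction finished so only phosphate colour detection is probed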
Scp-1 Tm shift: Scp-1 binding by thermal shift, confirmation, orthogonal assay for Scp-1 inhibitor project, biophysical, differential scanning fluorimetry. shares compounds with Scp1 inh. Recombinant SCP1, Sypro Orange thermal shift Tm. thermal shift relative to vanadate control, % at 40 µM. actives 25% (n = 1,500). AID 540329, 2011;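 active = substances whose mean melting-temperature shift, as a percentage of the reference inhibitor's shift, reaches about 5.3%, limit read from the data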
Numbers stand for hits; . = inactive; / = no result shown. An excerpt weighted towards active compounds, which were near 1.7% of everything screened.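 Rule for the calls, unless noted: active = inhibition of at least 30% at 20 µM; inactive = the rest.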

SMILES	Scp1 inh	DNMT1 block	SUMO1-SIM PPI	STEP inh	LMPTP block	CASP6 VEID inh	Scp-1 conf	MG interference	Scp-1 Tm shift
Cc1cccc(C(=O)NNC(=O)c2ccc(Br)cc2)c1	.	.	.	.	.	.	/	/	/
CCn1c(C)[n+](CC)c2ccc(S(=O)(=O)N(C)C)cc21	89	.	.	.	.	.	.	.	/
O=C(NNC(=O)c1ccccc1F)c1ccc(Cl)c(S(=O)(=O)N2CCOCC2)c1	56.7	.	.	.	.	.	.	.	/
CCOc1ccccc1OCC(=O)NCc1ccco1	58	.	.	.	.	.	60	.	.
CO[C@@H]1CN(C)C(=O)c2cc(NC(=O)c3cnccn3)ccc2OC[C@@H](C)N(C(=O)c2cnccn2)C[C@H]1C	/	/	/	/	/	.	/	/	/
O=C(NNC1OC(CO)C(O)C(O)C1O)c1cccc(Br)c1 (stereo not given)	.	.	.	.	.	.	.	.	/
S=C(NCCCn1ccnc1)Nc1ccc(Cl)cc1Cl	.	.	.	.	.	.	/	/	/
O=C(N/N=C/c1ccncc1)c1ccc(NC(=O)c2cccc(Cl)c2)cc1	68	.	.	.	.	.	35	.	15
Cc1ccc(/C=N/NC(=O)CCCOc2ccc(Cl)cc2Cl)cc1[N+](=O)[O-]	58.5	.	.	.	.	/	37.8	.	.
COc1ccc(OCCC(=O)OCC(=O)NCc2ccco2)cc1	86	.	.	.	.	/	72	.	.
COc1ccc(-c2cnc(NCc3cc4c(cc3[N+](=O)[O-])OCO4)n2C)cc1	.	.	.	.	.	/	/	/	/
Cn1nnnc1SCC1=C(C(=O)O)N2C(=O)C(NC(=O)C3CC3c3ccccc3)C2SC1 (stereo not given)	58.7	.	.	.	.	.	70.3	.	.
COc1ccc(OC)c(N=c2ssnc2Cl)c1	.	.	.	.	.	/	/	/	/
O=C1Nc2ccccc2C1(O)c1ccccc1O (stereo not given)	.	.	.	.	.	.	/	/	/
COc1ccc(-c2csc(N)n2)cc1	.	.	.	.	.	/	/	/	/
COc1ccc(NC(=O)CCNS(=O)(=O)c2cc(Br)ccc2Br)cc1S(N)(=O)=O	.	.	.	.	.	.	.	.	/
O=C(N/N=C/c1ccncc1)c1ccc(NC(=O)c2ccc(Cl)cc2)cc1	64	.	.	.	.	.	.	.	/
C=CC[C@@]12C=C(OC)C(=O)C(OC)=C1O[C@H](c1ccc3c(c1)OCO3)[C@H]2C	.	.	.	.	.	.	/	/	/
CC(=O)NC1=C(NC2CCS(=O)(=O)C2)C(=O)c2ccccc2C1=O (stereo not given)	.	.	.	.	.	/	/	/	/
CC(=O)Nc1ccc(S(=O)(=O)NCCSCc2ccco2)cc1	.	.	.	.	.	.	/	/	/
CSc1ccccc1NC(=O)COC(=O)c1ccc(-n2nc(C)cc2C)cc1	.	.	.	.	.	.	/	/	/
CCc1ccccc1NC(=O)c1cccc(NC(=O)/C=C/c2ccco2)c1	.	.	.	.	.	/	/	/	/
C[C@H]1CN([C@@H](C)CO)S(=O)(=O)c2ccc(/C=C/c3ccccc3)cc2O[C@@H]1CN(C)C(=O)c1ccc2c(c1)OCO2	/	/	/	/	/	.	/	/	/
